According to ChEMBL document CHEMBL1128391, “Investigation of the configurational and conformational influences on the hormonal activity of 1,2-bis(2,6-dichloro-4-hydroxyphenyl)ethylenediamines and of their platinum(II) complexes. 1. Synthesis, estradiol receptor affinity, and estrogenic activity of diastereomeric [N-alkyl- and …” (J Med Chem, 1995):

Tests used:
Type in all cases: functional
[1] = target: T1, Estrogen receptor (Mus musculus) (UniProt O08537+P19785); assay: Estrogenic effect in uterotrophic assay in mice at 0.1 nM/animal dose
T1 sequence (O08537 whole entry, looked up): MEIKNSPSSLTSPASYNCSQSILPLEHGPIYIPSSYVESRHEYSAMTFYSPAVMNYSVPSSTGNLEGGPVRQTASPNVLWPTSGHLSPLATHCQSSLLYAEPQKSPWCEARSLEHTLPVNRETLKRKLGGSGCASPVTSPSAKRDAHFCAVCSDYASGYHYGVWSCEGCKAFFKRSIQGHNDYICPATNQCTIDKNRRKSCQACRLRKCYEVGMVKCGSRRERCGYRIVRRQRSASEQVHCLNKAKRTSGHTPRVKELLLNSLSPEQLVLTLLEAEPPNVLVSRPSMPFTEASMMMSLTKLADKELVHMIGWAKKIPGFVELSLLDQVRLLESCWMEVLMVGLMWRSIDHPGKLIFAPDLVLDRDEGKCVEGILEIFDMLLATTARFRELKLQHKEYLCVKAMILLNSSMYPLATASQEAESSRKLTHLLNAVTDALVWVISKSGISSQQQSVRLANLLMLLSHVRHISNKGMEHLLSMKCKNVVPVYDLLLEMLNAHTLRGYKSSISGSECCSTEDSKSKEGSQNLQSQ
T1 sequence (P19785 whole entry, looked up): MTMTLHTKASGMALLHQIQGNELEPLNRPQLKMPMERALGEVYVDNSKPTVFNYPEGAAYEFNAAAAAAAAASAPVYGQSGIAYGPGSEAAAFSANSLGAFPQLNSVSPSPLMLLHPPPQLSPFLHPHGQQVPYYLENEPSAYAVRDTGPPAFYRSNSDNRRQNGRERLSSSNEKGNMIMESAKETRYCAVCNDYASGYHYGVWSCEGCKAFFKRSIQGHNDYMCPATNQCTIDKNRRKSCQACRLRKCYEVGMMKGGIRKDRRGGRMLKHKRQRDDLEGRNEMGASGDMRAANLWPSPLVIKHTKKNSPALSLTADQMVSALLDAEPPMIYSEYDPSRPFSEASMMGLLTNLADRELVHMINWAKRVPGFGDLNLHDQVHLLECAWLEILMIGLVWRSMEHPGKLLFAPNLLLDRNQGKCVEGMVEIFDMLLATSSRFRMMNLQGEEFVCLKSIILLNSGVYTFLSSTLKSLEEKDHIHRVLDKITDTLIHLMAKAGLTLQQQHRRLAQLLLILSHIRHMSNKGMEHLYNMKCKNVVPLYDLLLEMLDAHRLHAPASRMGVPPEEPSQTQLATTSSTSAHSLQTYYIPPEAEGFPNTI
Summary of the method: (§1)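 Immature female NMRI mice (20 days old, 10–12 g, six per group) given test compound sc once daily for three consecutive days in poly(ethylene glycol) 400/H2O (1.8% NaCl) 1:1. Uteri excised 24 h after last injection, fixed in Bouin's solution, dried, weighed. Effect = uterus dry weight (mg)/body weight (g) × 100, expressed relative to vehicle and estrone standard (0.4 μg) as % estrogenic effect.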

[2] = target: T1, Estrogen receptor (Mus musculus); assay: Estrogenic effect in uterotrophic assay in mice at 1 nM/animal dose; summary of the method: as §1
[3] = target: T1, Estrogen receptor (Mus musculus); assay: Estrogenic effect in uterotrophic assay in mice at 10 nM/animal dose; summary of the method: as §1
[4] = target: T1, Estrogen receptor (Mus musculus); assay: Estrogenic effect in uterotrophic assay in mice at 100 nM/animal dose; summary of the method: as §1
[5] = target: T1, Estrogen receptor (Mus musculus); assay: Estrogenic effect in uterotrophic assay in mice at 1000 nM/animal dose; summary of the method: as §1

CCNC(CCC(N)c1c(Cl)cc(O)cc1Cl)c1c(Cl)cc(O)cc1Cl (stereo unspecified)
Estrogenic effect [1]: 22% | Estrogenic effect [2]: 93% | Estrogenic effect [3]: 140% | Estrogenic effect [4]: 156%

CCNC(CCC(NCC)c1c(Cl)cc(O)cc1Cl)c1c(Cl)cc(O)cc1Cl (racemic)
Estrogenic effect [1]: 0% | Estrogenic effect [2]: 0% | Estrogenic effect [3]: 78% | Estrogenic effect [4]: 142%

CNC(CCC(NC)c1c(Cl)cc(O)cc1Cl)c1c(Cl)cc(O)cc1Cl (racemic)
Estrogenic effect [5]: 72% | Estrogenic effect [1]: 0% | Estrogenic effect [2]: 0% | Estrogenic effect [3]: 3% | Estrogenic effect [4]: 12%

NC(CCC(N)c1c(Cl)cc(O)cc1Cl)c1c(Cl)cc(O)cc1Cl (racemic)
Estrogenic effect [5]: 21% | Estrogenic effect [1]: 0% | Estrogenic effect [2]: 0% | Estrogenic effect [3]: 13% | Estrogenic effect [4]: 10%

CCNC(CCC(NCC)c1c(Cl)cc(O)cc1Cl)c1c(Cl)cc(O)cc1Cl (stereo in doubt)
Estrogenic effect [1]: 61% | Estrogenic effect [2]: 125% | Estrogenic effect [3]: 140% | Estrogenic effect [4]: 128%

CNC(CCC(NC)c1c(Cl)cc(O)cc1Cl)c1c(Cl)cc(O)cc1Cl (stereo in doubt)
Estrogenic effect [5]: 47% | Estrogenic effect [1]: 0% | Estrogenic effect [2]: 47% | Estrogenic effect [3]: 139% | Estrogenic effect [4]: 127%

NC(CCC(N)c1c(Cl)cc(O)cc1Cl)c1c(Cl)cc(O)cc1Cl (stereo in doubt)
Estrogenic effect [1]: 0% | Estrogenic effect [2]: 38% | Estrogenic effect [3]: 135% | Estrogenic effect [4]: 100%
